pKi: −log10 of the molar value.
Tests used:
[1] = molecular target: T1, GABA-A receptor; alpha-3/beta-3/gamma-2 (Homo sapiens, UniProt P18507+P28472+P34903); assay: Binding affinity by displacement of [3H]Ro-151788 from recombinant human gamma-aminobutyric-acid A receptor alpha3,beta3,gamma2 stably expressed in L cells; type: cell-based
T1 sequence (P18507 whole entry): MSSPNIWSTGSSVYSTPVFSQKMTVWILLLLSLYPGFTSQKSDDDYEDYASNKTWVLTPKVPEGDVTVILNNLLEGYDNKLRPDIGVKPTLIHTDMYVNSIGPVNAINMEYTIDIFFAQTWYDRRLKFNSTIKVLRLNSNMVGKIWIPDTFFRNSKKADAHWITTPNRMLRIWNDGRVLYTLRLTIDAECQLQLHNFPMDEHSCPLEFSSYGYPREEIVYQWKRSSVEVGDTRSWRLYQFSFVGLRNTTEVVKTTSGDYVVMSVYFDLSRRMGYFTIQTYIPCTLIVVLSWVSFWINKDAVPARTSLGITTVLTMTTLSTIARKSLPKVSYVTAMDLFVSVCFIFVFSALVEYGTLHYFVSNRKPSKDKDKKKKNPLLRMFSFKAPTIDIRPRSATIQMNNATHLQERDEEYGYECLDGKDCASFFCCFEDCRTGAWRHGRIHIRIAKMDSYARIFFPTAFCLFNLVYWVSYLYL
T1 sequence (P28472 whole entry): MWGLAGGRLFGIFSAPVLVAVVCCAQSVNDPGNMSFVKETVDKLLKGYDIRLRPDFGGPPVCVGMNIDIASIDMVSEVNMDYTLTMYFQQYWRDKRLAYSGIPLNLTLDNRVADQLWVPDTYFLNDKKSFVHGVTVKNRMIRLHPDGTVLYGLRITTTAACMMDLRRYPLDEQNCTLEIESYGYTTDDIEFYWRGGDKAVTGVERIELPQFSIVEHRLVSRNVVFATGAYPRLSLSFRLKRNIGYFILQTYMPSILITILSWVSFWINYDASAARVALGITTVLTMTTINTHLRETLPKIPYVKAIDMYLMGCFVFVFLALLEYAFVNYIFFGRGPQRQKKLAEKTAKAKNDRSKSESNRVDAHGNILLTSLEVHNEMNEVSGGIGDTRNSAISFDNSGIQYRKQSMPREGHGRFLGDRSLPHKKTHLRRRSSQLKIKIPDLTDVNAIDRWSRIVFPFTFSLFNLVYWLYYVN
T1 sequence (P34903 whole entry): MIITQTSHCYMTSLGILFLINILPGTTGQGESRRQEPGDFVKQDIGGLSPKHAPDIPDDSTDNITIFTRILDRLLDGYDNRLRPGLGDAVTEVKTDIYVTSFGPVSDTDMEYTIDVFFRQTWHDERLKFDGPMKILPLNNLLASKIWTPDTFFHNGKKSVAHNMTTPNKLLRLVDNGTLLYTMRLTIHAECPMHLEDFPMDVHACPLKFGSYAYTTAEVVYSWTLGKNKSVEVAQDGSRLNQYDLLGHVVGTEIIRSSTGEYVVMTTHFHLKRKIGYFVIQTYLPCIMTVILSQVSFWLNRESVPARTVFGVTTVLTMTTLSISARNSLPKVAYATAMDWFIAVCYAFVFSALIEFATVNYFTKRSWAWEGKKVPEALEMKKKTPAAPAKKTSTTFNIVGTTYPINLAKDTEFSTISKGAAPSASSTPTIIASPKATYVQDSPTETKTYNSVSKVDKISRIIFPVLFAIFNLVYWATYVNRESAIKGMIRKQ
How it was run: (§1)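 Competition binding against [3H]Ro15-1788 on cloned human α1/α2/α3/α5 β3γ2S receptors stably expressed in L(tk-) cells. Six to eight test concentrations spaced in half-log steps. Ki given as mean (SEM), n = 3-5, reported to two significant figures.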

[2] = molecular target: T2, GABA-A receptor; alpha-5/beta-3/gamma-2 (Homo sapiens, UniProt P18507+P28472+P31644); assay: Inhibition of [3H]Ro-151788 binding to human GABA A receptor (alpha-5-beta-3-gamma-2) stably expressed in L(tk-) cells.; type: cell-based; how it was run: as §1
T2 sequence (P18507 whole entry): T1 sequence (P18507 whole entry)
T2 sequence (P28472 whole entry): T1 sequence (P28472 whole entry)
T2 sequence (P31644 whole entry): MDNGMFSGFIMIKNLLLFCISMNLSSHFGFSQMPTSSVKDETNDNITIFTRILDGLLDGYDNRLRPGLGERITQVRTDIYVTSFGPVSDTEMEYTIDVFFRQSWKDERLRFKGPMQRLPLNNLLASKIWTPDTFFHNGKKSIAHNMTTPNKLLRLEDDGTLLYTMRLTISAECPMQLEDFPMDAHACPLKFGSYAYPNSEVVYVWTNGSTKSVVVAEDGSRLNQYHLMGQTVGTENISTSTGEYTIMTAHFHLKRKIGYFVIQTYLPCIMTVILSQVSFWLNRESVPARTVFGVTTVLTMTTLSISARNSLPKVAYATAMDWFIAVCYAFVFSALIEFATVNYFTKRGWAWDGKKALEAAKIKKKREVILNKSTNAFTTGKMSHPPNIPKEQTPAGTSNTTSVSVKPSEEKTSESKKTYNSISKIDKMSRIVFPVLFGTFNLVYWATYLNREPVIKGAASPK

[3] = molecular target: T3, GABA-A receptor; alpha-1/beta-3/gamma-2 (Homo sapiens, UniProt P14867+P18507+P28472); assay: Displacement of [3H]Ro-151788 from human GABA-A receptor alpha-1-beta-3-gamma-2 subunits expressed in L(tk-) cells (<50% inhibition at 10 uM); type: cell-based
T3 sequence (P14867 whole entry): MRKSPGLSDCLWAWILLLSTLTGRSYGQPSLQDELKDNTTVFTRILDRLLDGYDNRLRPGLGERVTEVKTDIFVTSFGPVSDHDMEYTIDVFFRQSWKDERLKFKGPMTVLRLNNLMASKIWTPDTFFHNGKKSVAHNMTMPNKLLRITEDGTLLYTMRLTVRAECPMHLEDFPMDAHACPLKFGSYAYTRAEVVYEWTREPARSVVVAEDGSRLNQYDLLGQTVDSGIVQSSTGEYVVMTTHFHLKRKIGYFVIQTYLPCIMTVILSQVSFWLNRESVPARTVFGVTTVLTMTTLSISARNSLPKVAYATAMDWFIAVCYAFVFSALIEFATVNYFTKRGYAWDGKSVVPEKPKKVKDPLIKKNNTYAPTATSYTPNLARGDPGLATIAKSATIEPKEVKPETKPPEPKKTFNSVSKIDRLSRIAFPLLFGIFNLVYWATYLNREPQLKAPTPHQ
T3 sequence (P18507 whole entry): T1 sequence (P18507 whole entry)
T3 sequence (P28472 whole entry): T1 sequence (P28472 whole entry)

[4] = molecular target: GABA-A receptor; alpha-3/beta-3/gamma-2 (Homo sapiens) (UniProt P18507+P28472+P34903); assay: Modulatory effect on coapplication with GABA at human Gamma-aminobutyric acid A receptor alpha-3-beta-3-gamma-2 in Xenopus oocytes.; type: cell-based; conditions: Oocyte
How it was run: (§2)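 Two-electrode voltage clamp of Xenopus oocytes transiently expressing human α1, α2 or α3 β3γ2S receptors. Test compound is co-applied with GABA at its EC20 (GABA range 4-30 µM). Result is the % change in GABA current, mean (SEM), n = 3-7, at the stated test compound concentration (µM).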

[5] = molecular target: T4, GABA-A receptor; alpha-1/beta-3/gamma-2 (Homo sapiens) (UniProt P14867+P18507+P28472); assay: Modulatory effect on coapplication with GABA at human Gamma-aminobutyric acid A receptor alpha-1-beta-3-gamma-2 in Xenopus oocyte.; how it was run: as §2
[6] = molecular target: T5, GABA-A receptor; alpha-2/beta-3/gamma-2 (Homo sapiens, UniProt P18507+P28472+P47869); assay: Displacement of [3H]Ro-151788 from human Gamma-aminobutyric acid A receptor alpha-2-beta-3-gamma-2 stably expressed in L(tk-) cells; type: cell-based; how it was run: as §1
T5 sequence (P18507 whole entry): T1 sequence (P18507 whole entry)
T5 sequence (P28472 whole entry): T1 sequence (P28472 whole entry)
T5 sequence (P47869 whole entry): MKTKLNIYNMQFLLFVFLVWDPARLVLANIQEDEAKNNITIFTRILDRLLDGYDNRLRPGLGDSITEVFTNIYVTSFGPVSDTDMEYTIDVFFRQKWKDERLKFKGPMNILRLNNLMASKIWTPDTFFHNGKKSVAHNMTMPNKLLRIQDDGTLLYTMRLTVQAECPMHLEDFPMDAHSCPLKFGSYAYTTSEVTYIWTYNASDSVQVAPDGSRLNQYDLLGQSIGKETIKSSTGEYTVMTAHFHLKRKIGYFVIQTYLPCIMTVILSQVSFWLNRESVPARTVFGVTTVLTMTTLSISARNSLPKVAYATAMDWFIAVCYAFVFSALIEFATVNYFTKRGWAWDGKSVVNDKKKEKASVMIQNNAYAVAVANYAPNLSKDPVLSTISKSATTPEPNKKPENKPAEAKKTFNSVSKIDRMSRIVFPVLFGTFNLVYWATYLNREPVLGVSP

[7] = molecular target: GABA-A receptor; alpha-2/beta-3/gamma-2 (Homo sapiens) (UniProt P18507+P28472+P47869); assay: Modulatory effect on coapplication with GABA at human Gamma-aminobutyric acid A receptor alpha-2-beta-3-gamma-2 expressed inXenopus oocytes; type: cell-based; conditions: Oocyte; how it was run: as §2
[8] = molecular target: T4, GABA-A receptor; alpha-1/beta-3/gamma-2 (Homo sapiens); assay: Modulatory effect on coapplication with GABA at human Gamma-aminobutyric acid A receptor alpha-1-beta-3-gamma-2 expressed in Xenopus oocytes; type: cell-based; conditions: Oocyte; how it was run: as §2
[9] = molecular target: T3, GABA-A receptor; alpha-1/beta-3/gamma-2; assay: Inhibition of [3H]Ro-151788 binding to human GABA A receptor (alpha-1-beta-3-gamma-2) stably expressed in L(tk-) cells.; type: cell-based
[10] = molecular target: T3, GABA-A receptor; alpha-1/beta-3/gamma-2; assay: Displacement of [3H]Ro-151788 from human GABA-A receptor alpha-1-beta-3-gamma-2 subunits expressed in L(tk-) cells (<50% inhibition at 3 uM); type: cell-based
[11] = molecular target: T5, GABA-A receptor; alpha-2/beta-3/gamma-2; assay: Displacement of [3H]Ro-151788 from human GABA-A receptor alpha-2-beta-3-gamma-2 subunits expressed in L(tk-) cells (<50% inhibition at 2 uM); type: cell-based
[12] = molecular target: T2, GABA-A receptor; alpha-5/beta-3/gamma-2; assay: Displacement of [3H]Ro-151788 from human GABA-A receptor alpha-5-beta-3-gamma-2 subunits expressed in L(tk-) cells; type: cell-based; how it was run: as §1
[13] = molecular target: T2, GABA-A receptor; alpha-5/beta-3/gamma-2; assay: Displacement of [3H]Ro-151788 from human GABA-A receptor alpha-5-beta-3-gamma-2 subunits expressed in L(tk-) cells (<50% inhibition at 2 uM); type: cell-based
[14] = molecular target: T3, GABA-A receptor; alpha-1/beta-3/gamma-2; assay: Displacement of [3H]Ro-151788 from human GABA-A receptor alpha-1-beta-3-gamma-2 subunits expressed in L(tk-) cells (<50% inhibition at 100 uM); type: cell-based

SMILES | pKi [1] | pKi [2] | pKi [3] | percent modulation of GABA EC20 response [4] | percent modulation of GABA EC20 response [5] | pKi [6] | percent modulation of GABA EC20 response [7] | EC20 [8] | pKi [9] | pKi [10] | pKi [11] | pKi [12] | pKi [13] | pKi [14]
COc1ccc(-c2cc(-c3nc(C)no3)c(=O)n(C)c2-c2ccncc2)cc1 | < 6.00 | – | – | – | – | – | – | – | – | < 6.00 | < 6.18 | < 6.18 | – | –
COc1ccc(-c2cc(C#N)c(O)nc2-c2ccc(N(C)C)cc2)cc1 | < 4.52 | < 6.18 | – | – | – | < 4.52 | – | – | – | – | – | – | – | < 4.52

The next compounds have a higher pKi [1] than those just listed; values first:

pKi [1] | pKi [2] | pKi [3] | percent modulation of GABA EC20 response [4] | percent modulation of GABA EC20 response [5] | pKi [6] | percent modulation of GABA EC20 response [7] | EC20 [8] | pKi [9] | pKi [10] | pKi [11] | pKi [12] | pKi [13] | pKi [14] | SMILES
6.60 | < 6.18 | < 5.52 | 132% | 181% | 6.22 | 81% | – | – | – | – | – | – | – | COC(=O)c1cc(-c2ccc(OC)cc2)c(-c2ccc(N(C)C)cc2)n(C)c1=O
7.82 | 6.46 | – | 36% | – | 7.64 | 15% | 9% | 7.52 | – | – | – | – | – | COc1ccc(-c2cc(-c3cccs3)c(=O)n(C)c2-c2ccncc2)cc1
6.07 | – | – | 8% | 7% | 5.74 | -16% | – | – | – | – | – | < 6.18 | – | COc1ccc(-c2cc(C#N)c(=O)n(C)c2-c2ccc(N(C)C)cc2)cc1

From ChEMBL document CHEMBL1136055, “3-Heteroaryl-2-pyridones: benzodiazepine site ligands with functional delectivity for alpha 2/alpha 3-subtypes of human GABA(A) receptor-ion channels” (J Med Chem, 2002)
